According to article PMC6976987 (Molecular Genetics and Metabolism Reports, 2020):
Read-outs that look alike come from different tables or passages of the source. Marks after values point to notes of the source that are not given here.

Key:
[1] = Rifampin drug interaction study: eliglustat pharmacokinetics in healthy adults; assay type: in vivo, human; conditions: single IV rifampin dose, overall statement
[2] = assay type: in vivo, human; conditions: for AUC: AUC0-τ; for AUC / AUC(0-inf) / Cmax: mean (SD); for AUC(0-inf): AUC0-∞; for Tmax: median (minimum, maximum)
How it was run: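 Open-label, fixed-sequence study in healthy CYP2D6 non-poor metabolizers. Oral test compound 84 mg, fasted: single dose Day 1, BID Days 2–8, then BID with a strong CYP3A/P-gp inhibitor 400 mg QD Days 9–15. Plasma sampled to 36 h Day 1, 12 h Day 8, 72 h Day 15, plus pre-dose samples. LC-MS/MS, LLOQ 0.2 ng/mL. Non-compartmental PK; ratios from log-transformed mixed-effects model with 90% CI.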

[3] = Safety assessments; assay type: in vivo, human
[4] = Safety assessments; assay type: in vivo, human; remark: listed apart in the source
How it was run: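 Open-label study in healthy adults. Safety was monitored after a single dose (Day 1), during multiple doses alone (Days 2–8), and during co-dosing (Days 9–15 with the CYP3A/P-gp inhibitor; Days 9–18 with the CYP2D6 inhibitor). Measures: treatment-emergent AEs, clinical labs, vital signs, physical exams, 12-lead ECG, 12 h continuous telemetry. An AE counted as treatment-related if possibly, probably or definitely related to study drug.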

[5] = CYP2D6 EMs only, eliglustat 84 mg BID with ketoconazole 400 mg QD
[6] = CYP2D6 non-PMs, eliglustat 84 mg BID with ketoconazole 400 mg QD
[7] = human, plasma, oral, 84 mg, eliglustat 84 mg BID, Days 2 to 8, all (N = 33)
[8] = human, plasma, oral, 84 mg, eliglustat 84 mg single dose, Day 1, all (N = 36)
[9] = human, plasma, oral, eliglustat 84 mg BID + ketoconazole 400 mg QD, Days 9 to 15, all (N = 33)
[10] = rifampin study (N = 25), whole study
[11] = rifampin study (N = 25), road traffic accident, unrelated to eliglustat or rifampin
[12] = concomitant dosing of eliglustat with ketoconazole, Days 9 to 15, N = 33
[13] = ketoconazole study (N = 36), whole study
[14] = multiple-dose eliglustat period, Days 2 to 8, N = 34

effect of a single intravenous dose of rifampin on eliglustat [1]: no effect | increase in eliglustat AUC0-τ compared to eliglustat alone [2, 5]: 4.4 fold | increase in eliglustat Cmax compared to eliglustat alone [2, 5]: 4.0 fold | increase in eliglustat AUC0-τ (exposure) compared to eliglustat alone [2, 6]: 4.3 fold | increase in eliglustat Cmax compared to eliglustat alone [2, 6]: 3.8 fold | Ratio (%) of geometric least squares mean, Cmax ([2]; all subjects, multiple dose, test 400 mg ketoconazole oral QD + 84 mg eliglustat oral BID (N = 33) vs reference 84 mg eliglustat oral BID alone (N = 33)): 3.84% | Ratio (%) of geometric least squares mean, AUC0-t ([2]; all subjects, multiple dose, test 400 mg ketoconazole oral QD + 84 mg eliglustat oral BID (N = 33) vs reference 84 mg eliglustat oral BID alone (N = 33), 0 to 12 h): 4.27% | increase in eliglustat exposure ([2]; co-administered with ketoconazole (discussion, rounded)): 4 fold | half-life ([2]; human, plasma, oral, 84 mg): 5.1 h | AUC ([2]; human, plasma, oral, 84 mg, eliglustat 84 mg BID, Days 2 to 8, CYP2D6 EMs only (N = 31), 0 to 12 h): 119 ng·h/mL | AUC ([2]; human, plasma, oral, 84 mg, eliglustat 84 mg BID, Days 2 to 8, all (N = 33), 0 to 12 h): 113 ng·h/mL | AUC(0-inf) ([2]; human, plasma, oral, 84 mg, eliglustat 84 mg single dose, Day 1, CYP2D6 EMs only (N = 32)): 77.2 ng·h/mL | AUC(0-inf) ([2]; human, plasma, oral, 84 mg, eliglustat 84 mg single dose, Day 1, all (N = 34)): 73.2 ng·h/mL | Cmax ([2]; human, plasma, oral, 84 mg, eliglustat 84 mg BID, Days 2 to 8, CYP2D6 EMs only (N = 31)): 19.5 ng/mL | Cmax [2, 7]: 18.6 ng/mL | Cmax ([2]; human, plasma, oral, 84 mg, eliglustat 84 mg single dose, Day 1, CYP2D6 EMs only (N = 34)): 10.3 ng/mL | Cmax [2, 8]: 9.87 ng/mL | Tmax [2, 7]: 2 h | Tmax [2, 8]: 1.6 h | AUC ([2]; human, plasma, oral, eliglustat 84 mg BID + ketoconazole 400 mg QD, Days 9 to 15, CYP2D6 EMs only (N = 31), 0 to 12 h): 501 ng·h/mL | AUC ([2]; human, plasma, oral, eliglustat 84 mg BID + ketoconazole 400 mg QD, Days 9 to 15, all (N = 33), 0 to 12 h): 474 ng·h/mL | Cmax ([2]; human, plasma, oral, eliglustat 84 mg BID + ketoconazole 400 mg QD, Days 9 to 15, CYP2D6 EMs only (N = 31)): 71 ng/mL | Cmax [2, 9]: 67.2 ng/mL | Tmax [2, 9]: 2.3 h
SMILES: CCCCCCCC(=O)N[C@H](CN1CCCC1)[C@H](O)c1ccc2c(c1)OCCO2 [eliglustat]
tolerability ([3]; administered alone and with rifampin): well tolerated | subjects with moderate dizziness ([3]; after completing multiple doses of eliglustat alone): 4.0% | subjects reporting an AE related to eliglustat ([3]; concomitant dosing with IV rifampin, Day 12, N = 25): 4.0% | subjects reporting AEs related to eliglustat ([3]; concomitant dosing with oral rifampin, Days 13 to 17, N = 24): 8.3% | subjects with moderate nausea, vomiting, and retching ([3]; during the multiple doses of eliglustat alone): 4.0% | subjects reporting treatment-related AEs ([3]; following treatment with eliglustat alone, N = 25): 20.0% | Any adverse event (AE), number of events [3, 10]: 65 N | Any adverse event (AE), number of subjects [3, 10]: 17 (68.0%) N (%) | Any treatment-related AE, number of events [3, 10]: 39 N | Any treatment-related AE, number of subjects [3, 10]: 11 (44.0%) N (%) | Discontinuations due to AE, number of events [3, 11]: 1 ^a N | Discontinuations due to AE, number of subjects [3, 11]: 1 (4%) N (%) | Serious AEs, number of events [3, 11]: 1 ^a N | Serious AEs, number of subjects [3, 11]: 1 (4%) N (%) | Severe AEs, number of events [3, 11]: 1 ^a N | Severe AEs, number of subjects [3, 11]: 1 (4%) N (%) | subjects reporting moderate AEs that were treatment-related ([3]; rifampin study overall): 12.0% | tolerability ([4]; administered alone and with ketoconazole): well tolerated | subjects with dysmenorrhea of moderate intensity ([4]; concomitant dosing of eliglustat with ketoconazole): 3.0% | number of AEs [4, 12]: 33 AEs | subjects with AEs [4, 12]: 48.5% | subjects reporting AEs related to eliglustat ([4]; concomitant dosing with ketoconazole, N = 33): 36.4% | subjects reporting AEs possibly related to both eliglustat and ketoconazole ([4]; concomitant dosing, N = 33): 33.3% | subjects reporting treatment-related AEs ([4]; following a single dose of eliglustat, Day 1, N = 36): 5.6% | QTcF interval prolongation ([4]; ketoconazole study): no clinically significant prolongations of QTcF interval | Any adverse event (AE), number of events [4, 13]: 58 N | Any adverse event (AE), number of subjects [4, 13]: 20 (55.6%) N (%) | Any treatment-related AE, number of events [4, 13]: 45 N | Any treatment-related AE, number of subjects [4, 13]: 15 (41.7%) N (%) | Discontinuations due to AE, number of events [4, 13]: 0 N | Discontinuations due to AE, number of subjects [4, 13]: 0 (0.0%) N (%) | Serious AEs, number of events [4, 13]: 0 N | Serious AEs, number of subjects [4, 13]: 0 (0.0%) N (%) | Severe AEs, number of events [4, 13]: 0 N | Severe AEs, number of subjects [4, 13]: 0 (0.0%) N (%) | subjects with dysmenorrhea of moderate intensity ([4]; multiple-dose eliglustat): 2.9% | number of AEs [4, 14]: 21 AEs | subjects with AEs [4, 14]: 32.4% | subjects reporting treatment-related AEs ([4]; multiple-dose eliglustat, N = 34): 23.5% | subjects with headache of moderate intensity ([4]; multiple-dose eliglustat, possibly related to eliglustat, unlikely related to ketoconazole): 2.9%
